ChEMBL document CHEMBL4118253, “Expedient synthesis and biological evaluation of alkenyl acyclic nucleoside phosphonate prodrugs” (Bioorg Med Chem, 2018)

Tests used:
Influenza A virus [1] = assay: Antiviral activity against Influenza A virus H1N1 infected in MDCK cells assessed as inhibition of virus-induced cytopathicity by MTS assay; format: functional, organism-based
Influenza A virus H3N2 [2] = assay: Antiviral activity against Influenza A virus H3N2 infected in MDCK cells assessed as inhibition of virus-induced cytopathicity by MTS assay; format: functional, organism-based
Influenza B virus [3] = assay: Antiviral activity against Influenza B virus infected in MDCK cells assessed as inhibition of virus-induced cytopathicity by MTS assay; format: functional, organism-based
[4] = Cytotoxicity against MDCK cells assessed as alteration of cell morphology by microscopic analysis; format: cell-based, Canis lupus familiaris; settings: dog
Influenza A virus [5] = assay: Antiviral activity against Influenza A virus H1N1 infected in MDCK cells assessed as inhibition of virus-induced visual cytopathicity; format: functional, organism-based
Influenza A virus H3N2 [6] = assay: Antiviral activity against Influenza A virus H3N2 infected in MDCK cells assessed as inhibition of virus-induced visual cytopathicity; format: functional, organism-based
Influenza B virus [7] = assay: Antiviral activity against Influenza B virus infected in MDCK cells assessed as inhibition of virus-induced visual cytopathicity; format: functional, organism-based
Vaccinia virus = assay: Antiviral activity against Vaccinia virus infected in HEL cells assessed as inhibition of virus-induced cytopathicity; format: functional, organism-based; settings: Orthopoxvirus vaccinia
Human alphaherpesvirus 3 = assay: Antiviral activity against thymidine kinase deficient Varicella-Zoster virus infected in HEL cells assessed as reduction in virus plaque formation; format: functional, organism-based; settings: Human alphaherpesvirus 3, HEL
[8] = Cytotoxicity against HEL cells assessed as alteration of cell morphology by microscopic analysis; format: cell-based; settings: human
In short: (§1)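 The value is the minimal cytotoxic concentration (MCC), the lowest concentration that causes a microscopically visible change in cell morphology. It was read in the same HEL or Vero cell cultures used for the antiviral tests.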

Human adenovirus 2 = assay: Antiviral activity against Adenovirus 2 infected in HEL cells assessed as inhibition of virus-induced cytopathicity; format: functional, organism-based; settings: Human mastadenovirus C
Human betaherpesvirus 5 [9] = assay: Antiviral activity against Human cytomegalovirus AD169 infected in HEL cells assessed as inhibition of virus-induced cytopathicity; format: functional, organism-based; settings: Human betaherpesvirus 5, AD169, HEL
Human betaherpesvirus 5 [10] = assay: Antiviral activity against Human cytomegalovirus Davis infected in HEL cells assessed as inhibition of virus-induced cytopathicity; format: functional, organism-based; settings: Human betaherpesvirus 5, Davis
Human respirovirus 3 = assay: Antiviral activity against Parainfluenza virus 3 infected in human HeLa cells assessed as inhibition of virus-induced cytopathicity; format: functional, organism-based; settings: Human respirovirus 3, HeLa
[11] = system: Mammalian orthoreovirus 1; assay: Antiviral activity against Reovirus-1 infected in human HeLa cells assessed as inhibition of virus-induced cytopathicity; format: functional, organism-based; settings: Mammalian orthoreovirus 1, HeLa
Coxsackievirus B4 = assay: Antiviral activity against Coxsackie virus B4 infected in African green monkey Vero cells assessed as inhibition of virus-induced cytopathicity; format: functional, organism-based; settings: Enterovirus B
Punta Toro virus = assay: Antiviral activity against Punta Toro virus infected in African green monkey Vero cells assessed as inhibition of virus-induced cytopathicity; format: functional, organism-based
[12] = Cytotoxicity against African green monkey Vero cells assessed as alteration of cell morphology by microscopic analysis; format: cell-based; settings: chlorocebus sabaeus; in short: as §1
[13] = system: Respiratory syncytial virus; assay: Antiviral activity against Respiratory syncytial virus infected in human HeLa cells assessed as inhibition of virus-induced cytopathicity; format: functional, organism-based
Sindbis virus = assay: Antiviral activity against Sindbis Virus infected in African green monkey Vero cells assessed as inhibition of virus-induced cytopathicity; format: functional, organism-based
Yellow fever virus = assay: Antiviral activity against Yellow fever virus infected in African green monkey Vero cells assessed as inhibition of virus-induced cytopathicity; format: functional, organism-based
[14] = Cytotoxicity against human HeLa cells assessed as alteration of cell morphology by microscopic analysis; format: cell-based

| Compound | EC50 (Influenza A virus [1]) | EC50 (Influenza A virus H3N2 [2]) | MCC [4] | EC50 (Influenza A virus [5]) | EC50 (Influenza A virus H3N2 [6]) | EC50 (Influenza B virus [7]) | EC50 (Vaccinia virus) | MCC [8] | also measured |
| --- | --- | --- | --- | --- | --- | --- | --- | --- | --- |
| NC12CC3CC(CC(C3)C1)C2 [AMANTADINE] | 1.4 µM | 1.6 µM | > 100 µM | 1.8 µM | 2 µM | > 100 µM | – | – | EC50 (Influenza B virus [3]): > 100 µM |
| O=c1[nH]c(=O)n([C@H]2C[C@H](O)[C@@H](CO)O2)cc1/C=C/Br [BRIVUDINE] | – | – | – | – | – | – | 19 µM | 250 to 300 µM | EC50 (Human alphaherpesvirus 3): 0.57 µM |
| Nc1ccn(C[C@@H](CO)OCP(=O)(O)O)c(=O)n1 [CIDOFOVIR] | – | – | – | – | – | – | 37 µM | > 250 µM | EC50 (Human adenovirus 2): 22 µM; EC50 (Human betaherpesvirus 5 [9]): 1.24 µM |
| Nc1nc2c(ncn2COC(CO)CO)c(=O)[nH]1 [GANCICLOVIR] | – | – | – | – | – | – | > 100 µM | > 100 µM | EC50 (Human betaherpesvirus 5 [9]): 11.4 µM; EC50 (Human betaherpesvirus 5 [10]): 2.29 µM |
| COc1c(C)c2c(c(O)c1C/C=C(\C)CCC(=O)O)C(=O)OC2 [MYCOPHENOLIC ACID] | – | – | – | – | – | – | – | – | EC50 (Human respirovirus 3): 0.4 µM; EC50 [11]: 6.8 µM; EC50 (Coxsackievirus B4): > 100 µM; EC50 (Punta Toro virus): 6.1 µM; MCC [12]: > 100 µM |
| CCOC(=O)C1=C[C@@H](OC(CC)CC)[C@H](NC(C)=O)[C@@H](N)C1 [OSELTAMIVIR] | 0.2 µM | > 100 µM | > 100 µM | 1.5 µM | > 100 µM | 2.9 µM | – | – | – |
| NC(=O)c1ncn([C@@H]2O[C@H](CO)[C@@H](O)[C@H]2O)n1 [RIBAVIRIN] | – | – | > 100 µM | – | – | – | – | – | EC50 (Human respirovirus 3): 95 µM; EC50 [11]: > 250 µM; EC50 [13]: 25 µM; EC50 (Sindbis virus): > 250 µM; EC50 (Coxsackievirus B4): > 250 µM; EC50 (Yellow fever virus): > 250 µM; MCC [12]: > 250 µM; MCC [14]: > 250 µM |
| CC(N)C12CC3CC(CC(C3)C1)C2 (configuration not stated) [RIMANTADINE] | > 200 µM | 0.7 µM | > 200 µM | > 200 µM | 0.4 µM | > 200 µM | – | – | EC50 (Influenza B virus [3]): > 200 µM |
| Nc1ccn([C@H]2CC[C@@H](CO)O2)c(=O)n1 [ZALCITABINE] | – | – | – | – | – | – | – | > 250 µM | EC50 (Human adenovirus 2): 10 µM |
